The source of these data is ChEMBL document CHEMBL3396998, “Synthesis and antitubercular evaluation of 4-carbonyl piperazine substituted 1,3-benzothiazin-4-one derivatives” (Bioorg Med Chem Lett, 2015).

Values after ≈ are worked out from the molar mass of the structure shown.

Test system in one data set: not listed separately
The data set can be described thus: Cytotoxicity against African green monkey Vero cells after 72 hrs by MTT assay. As to conditions: chlorocebus sabaeus. The format is cell-based. The method in brief: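 Vero cells were exposed to each compound over a broad concentration range. Viability was read by MTT, and cytotoxicity was reported as IC50.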
(Tetrazolium assays rely on reduction of a dye to a coloured formazan, in cell work by metabolically active cells.)
For `O=C(c1ccc(Cl)cc1)N1CCN(c2nc(=O)c3cc(C(F)(F)F)cc([N+](=O)[O-])c3s2)CC1`, the cytotoxic concentration (CC50) (usually the concentration that lowers cell viability or growth by half) at 72 h is > 125 µM.
For `CC1COC2(CCN(c3nc(=O)c4cc(C(F)(F)F)cc([N+](=O)[O-])c4s3)CC2)O1` (racemic), the CC50 at 72 h is > 125 µM.
Still for that read-out and setting: the same measure for `O=C(c1ccc([N+](=O)[O-])cc1)N1CCN(c2nc(=O)c3cc(C(F)(F)F)cc([N+](=O)[O-])c3s2)CC1`: > 125 µM; for `CCC(=O)N1CCN(c2nc(=O)c3cc(C(F)(F)F)cc([N+](=O)[O-])c3s2)CC1`: > 125 µM; for `O=C(c1ccc(C(F)(F)F)cc1)N1CCN(c2nc(=O)c3cc(C(F)(F)F)cc([N+](=O)[O-])c3s2)CC1`: > 125 µM.
On the same count and under the same terms, next, `O=c1nc(N2CCN(CC3CCCCC3)CC2)sc2c([N+](=O)[O-])cc(C(F)(F)F)cc12` [MACOZINONE]: > 125 µM; `COc1ccc(CC(=O)N2CCN(c3nc(=O)c4cc(C(F)(F)F)cc([N+](=O)[O-])c4s3)CC2)cc1`: > 125 µM.
The same measure, in the same setting: next, `O=C(CC1CCCCC1)N1CCN(c2nc(=O)c3cc(C(F)(F)F)cc([N+](=O)[O-])c3s2)CC1`: > 125 µM; `O=C(c1ccccc1[N+](=O)[O-])N1CCN(c2nc(=O)c3cc(C(F)(F)F)cc([N+](=O)[O-])c3s2)CC1`: > 125 µM; `CCCC(=O)N1CCN(c2nc(=O)c3cc(C(F)(F)F)cc([N+](=O)[O-])c3s2)CC1`: > 125 µM.
With `O=C(c1cccc(F)c1)N1CCN(c2nc(=O)c3cc(C(F)(F)F)cc([N+](=O)[O-])c3s2)CC1`, the 50% cytotoxic concentration (CC50) at 72 h was > 125 µM.
Same read-out and setting: next, `COc1cccc(C(=O)N2CCN(c3nc(=O)c4cc(C(F)(F)F)cc([N+](=O)[O-])c4s3)CC2)c1`: > 125 µM; `O=C(c1ccccc1F)N1CCN(c2nc(=O)c3cc(C(F)(F)F)cc([N+](=O)[O-])c3s2)CC1`: > 125 µM; `CCCCC(=O)N1CCN(c2nc(=O)c3cc(C(F)(F)F)cc([N+](=O)[O-])c3s2)CC1`: > 125 µM.
The same measure, in the same setting: the same measure for `CCc1ccc(C(=O)N2CCN(c3nc(=O)c4cc(C(F)(F)F)cc([N+](=O)[O-])c4s3)CC2)cc1`: > 125 µM; for `COc1ccccc1C(=O)N1CCN(c2nc(=O)c3cc(C(F)(F)F)cc([N+](=O)[O-])c3s2)CC1`: > 125 µM.

The next data set relates to Mycobacterium tuberculosis. The data set can be described thus: Antitubercular activity against Mycobacterium tuberculosis H37Ra ATCC 25177 by MABA method. The format is functional.
Conditions: not given
A general note: Alamar Blue is a resazurin reagent that responds to reducing activity.
As to `O=C(c1ccc(Cl)cc1)N1CCN(c2nc(=O)c3cc(C(F)(F)F)cc([N+](=O)[O-])c3s2)CC1`, the MIC90 – broadly, an inhibitory concentration at the 90% level, which refers to growth in some studies and to a panel of isolates in others – turned out to be 0.016 µM (≈ 0.00798 µg/mL).
`CC1COC2(CCN(c3nc(=O)c4cc(C(F)(F)F)cc([N+](=O)[O-])c4s3)CC2)O1` (racemic) returned an MIC90 of 0.004 µM (≈ 0.00173 µg/mL).
With `O=C(c1ccc([N+](=O)[O-])cc1)N1CCN(c2nc(=O)c3cc(C(F)(F)F)cc([N+](=O)[O-])c3s2)CC1`, the MIC90 was determined as 0.063 µM (≈ 0.0321 µg/mL).
The same measure, in the same setting: the same measure for `CCC(=O)N1CCN(c2nc(=O)c3cc(C(F)(F)F)cc([N+](=O)[O-])c3s2)CC1`: 0.016 µM (≈ 0.00666 µg/mL); for `O=C(c1ccc(C(F)(F)F)cc1)N1CCN(c2nc(=O)c3cc(C(F)(F)F)cc([N+](=O)[O-])c3s2)CC1`: 0.031 µM (≈ 0.0165 µg/mL); for `O=c1nc(N2CCN(CC3CCCCC3)CC2)sc2c([N+](=O)[O-])cc(C(F)(F)F)cc12` [MACOZINONE]: < 0.004 µM.
In turn, `COc1ccc(CC(=O)N2CCN(c3nc(=O)c4cc(C(F)(F)F)cc([N+](=O)[O-])c4s3)CC2)cc1` gave an MIC90 of 0.13 µM (≈ 0.0661 µg/mL).
Still for that read-out and setting: next, `O=C(CC1CCCCC1)N1CCN(c2nc(=O)c3cc(C(F)(F)F)cc([N+](=O)[O-])c3s2)CC1`: 0.016 µM (≈ 0.00775 µg/mL).
On the same count and under the same terms, the same measure for `O=C(c1ccccc1[N+](=O)[O-])N1CCN(c2nc(=O)c3cc(C(F)(F)F)cc([N+](=O)[O-])c3s2)CC1`: 0.13 µM (≈ 0.0662 µg/mL); for `CCCC(=O)N1CCN(c2nc(=O)c3cc(C(F)(F)F)cc([N+](=O)[O-])c3s2)CC1`: 0.13 µM (≈ 0.056 µg/mL); for `O=C(c1cccc(F)c1)N1CCN(c2nc(=O)c3cc(C(F)(F)F)cc([N+](=O)[O-])c3s2)CC1`: 0.016 µM (≈ 0.00772 µg/mL).
Still for that read-out and setting: next, `COc1cccc(C(=O)N2CCN(c3nc(=O)c4cc(C(F)(F)F)cc([N+](=O)[O-])c4s3)CC2)c1`: 0.031 µM (≈ 0.0153 µg/mL); `O=C(c1ccccc1F)N1CCN(c2nc(=O)c3cc(C(F)(F)F)cc([N+](=O)[O-])c3s2)CC1`: 0.008 µM (≈ 0.00386 µg/mL); `CCCCC(=O)N1CCN(c2nc(=O)c3cc(C(F)(F)F)cc([N+](=O)[O-])c3s2)CC1`: 0.031 µM (≈ 0.0138 µg/mL).
In turn, `CCc1ccc(C(=O)N2CCN(c3nc(=O)c4cc(C(F)(F)F)cc([N+](=O)[O-])c4s3)CC2)cc1` displayed an MIC90 of 0.031 µM (≈ 0.0153 µg/mL).
Regarding `COc1ccccc1C(=O)N1CCN(c2nc(=O)c3cc(C(F)(F)F)cc([N+](=O)[O-])c3s2)CC1`, the MIC90 was 0.063 µM (≈ 0.0312 µg/mL).

Test system in a further data set: not listed separately
The data set can be described thus: Aqueous solubility of the compound by HPLC method. The format is physicochemical. The settings on record: water.
For `O=C(c1ccc(Cl)cc1)N1CCN(c2nc(=O)c3cc(C(F)(F)F)cc([N+](=O)[O-])c3s2)CC1`, the solubility (in general, how much of the substance goes into solution per volume) came out at 5.19 µg/mL (≈ 10.4 µM).
On to `CC1COC2(CCN(c3nc(=O)c4cc(C(F)(F)F)cc([N+](=O)[O-])c4s3)CC2)O1` (racemic), for which the solubility was 0.94 µg/mL (≈ 2.18 µM).
The compound `O=C(c1ccc([N+](=O)[O-])cc1)N1CCN(c2nc(=O)c3cc(C(F)(F)F)cc([N+](=O)[O-])c3s2)CC1` registered a solubility of 1.67 µg/mL (≈ 3.28 µM).
Still for that read-out and setting: the same measure for `CCC(=O)N1CCN(c2nc(=O)c3cc(C(F)(F)F)cc([N+](=O)[O-])c3s2)CC1`: 3.29 µg/mL (≈ 7.9 µM); for `O=C(c1ccc(C(F)(F)F)cc1)N1CCN(c2nc(=O)c3cc(C(F)(F)F)cc([N+](=O)[O-])c3s2)CC1`: 7.53 µg/mL (≈ 14.1 µM); for `O=c1nc(N2CCN(CC3CCCCC3)CC2)sc2c([N+](=O)[O-])cc(C(F)(F)F)cc12` [MACOZINONE]: 9.07 µg/mL (≈ 19.9 µM).
Still for that read-out and setting: next, `COc1ccc(CC(=O)N2CCN(c3nc(=O)c4cc(C(F)(F)F)cc([N+](=O)[O-])c4s3)CC2)cc1`: 2.72 µg/mL (≈ 5.35 µM); `O=C(CC1CCCCC1)N1CCN(c2nc(=O)c3cc(C(F)(F)F)cc([N+](=O)[O-])c3s2)CC1`: 0.12 µg/mL (≈ 0.248 µM).
The compound `O=C(c1ccccc1[N+](=O)[O-])N1CCN(c2nc(=O)c3cc(C(F)(F)F)cc([N+](=O)[O-])c3s2)CC1` displayed a solubility of 2.15 µg/mL (≈ 4.22 µM).
Same read-out and setting: next, `CCCC(=O)N1CCN(c2nc(=O)c3cc(C(F)(F)F)cc([N+](=O)[O-])c3s2)CC1`: 2.46 µg/mL (≈ 5.72 µM).
Same read-out and setting: next, `O=C(c1cccc(F)c1)N1CCN(c2nc(=O)c3cc(C(F)(F)F)cc([N+](=O)[O-])c3s2)CC1`: 0.2 µg/mL (≈ 0.415 µM); `COc1cccc(C(=O)N2CCN(c3nc(=O)c4cc(C(F)(F)F)cc([N+](=O)[O-])c4s3)CC2)c1`: 0.91 µg/mL (≈ 1.84 µM).
The same measure, in the same setting: next, `O=C(c1ccccc1F)N1CCN(c2nc(=O)c3cc(C(F)(F)F)cc([N+](=O)[O-])c3s2)CC1`: 3.1 µg/mL (≈ 6.43 µM); `CCCCC(=O)N1CCN(c2nc(=O)c3cc(C(F)(F)F)cc([N+](=O)[O-])c3s2)CC1`: 42.5 µg/mL (≈ 95.6 µM).
Turning to `CCc1ccc(C(=O)N2CCN(c3nc(=O)c4cc(C(F)(F)F)cc([N+](=O)[O-])c4s3)CC2)cc1`, the solubility was < 0.1 µg/mL.
On to `COc1ccccc1C(=O)N1CCN(c2nc(=O)c3cc(C(F)(F)F)cc([N+](=O)[O-])c3s2)CC1`, for which the solubility was found to be 13.6 µg/mL (≈ 27.4 µM).
